# Screens: PubChem BioAssay, The Scripps Research Institute Molecular Screening Center
# OX1R antag-1: blocks the human orexin 1 receptor; O43613; OX1R-expressing cells, FRET antagonist read-out; inhibition, % at 6.6 µM; 330,000 compounds, 1.8% hits; AID 485270; in the data active means inhibition mostly above about 38%, no sharp cut-off; inactive means mostly below about 40%;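 further: 0% = agonist challenge alone and 100% = reference antagonist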
# Target sequence (O43613 whole entry, looked up): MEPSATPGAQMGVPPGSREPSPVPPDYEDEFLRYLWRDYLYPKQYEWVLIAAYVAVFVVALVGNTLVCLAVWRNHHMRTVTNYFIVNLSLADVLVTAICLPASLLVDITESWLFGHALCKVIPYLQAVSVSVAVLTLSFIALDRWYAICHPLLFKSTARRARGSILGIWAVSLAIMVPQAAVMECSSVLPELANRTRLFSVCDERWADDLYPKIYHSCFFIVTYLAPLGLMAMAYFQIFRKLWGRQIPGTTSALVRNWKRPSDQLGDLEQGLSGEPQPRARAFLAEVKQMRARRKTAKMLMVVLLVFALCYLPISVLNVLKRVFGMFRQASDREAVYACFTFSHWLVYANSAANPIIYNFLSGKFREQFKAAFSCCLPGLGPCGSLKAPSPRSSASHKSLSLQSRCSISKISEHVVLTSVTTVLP
# TAAR1 antagonist: antagonists of human TAAR1; CHO RD-HGA16 TAAR1, Fluo-8 calcium fluorescence, antagonist; inhibition, % at 3 µM; 360,000 compounds, 1.5% hits;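 active means inhibition above a per-plate cutoff, the mean inhibition of test compounds on that plate plus 3 SD, cut at about 49% in these data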;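 further: 0% = DMSO plus EC80 beta-PEA response and 100% = DMSO alone without agonist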
#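 Material: CHO RD-HGA16 cells bearing hTAAR1; compound dosing: one-point dosing, 3 µM nominal final; schedule: dye loading 75 min at 37 °C, then 30 min room temperature; measured by: calcium fluorescence with Fluo-8; control set: vehicle and agonist controls; replication: n of 1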
# OX1R antag-2: human HCRTR1 antagonism | O43613 | CHO/OX1R cells, Fluo-8 calcium fluorescence, orexin A | inhibition, % at 5 µM | 330,000 compounds, 0.43% hits;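 active means inhibition above its plate's threshold, mean inhibition of all tested compounds on the plate plus 3 SD, cut at about 37% in these data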;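 further: 0% = orexin A challenge wells and 100% = SB-334867-A antagonist wells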
# TAAR1 ag: human TAAR1 agonism; activation, % at 3 µM; Q96RJ0; AID 624467; CHO RD-HGA16 TAAR1, Fluo-8 calcium fluorescence; vehicle wells 0%, saturating PEA agonist 100%; 360,000 compounds, 0.99% hits;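 active means activation above the mean activation of all test compounds in the run plus 3 SD, cut at about 38% in these data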
#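 System: CHO-derived RD-HGA16 cells with stable Gα16 and human TAAR1. Times: 17-24 h plating, Fluo-8 75 min 37 °C, 30 min RT. Measured by: calcium-sensitive Fluo-8 signal, excitation 470-495, emission 515-575 nm. Read-out basis: % activation relative to PEA EC100 response. Control set: DMSO and PEA EC100. Repeats: no replicates (n 1).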
# GPR7 antag: antagonists of human GPR7 (neuropeptides B/W receptor 1); P48145; GPR7-expressing cells, fluorescence antagonist assay; inhibition, % at 4.4 µM; 290,000 compounds, 1.1% hits; AID 1861; in the data active means inhibition above about 16%, passing the limit was not always enough;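 further: cells stimulated with the agonist NPW; 0% = agonist with vehicle and 100% = vehicle without agonist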
# CHO parental Ca: counter-screen for OX1R antagonists: effect in parental CHO cells; parental CHO-K1, ATP-induced calcium, Fluo-8 fluorescence; inhibition, % at 5.6 µM; 330,000 compounds, 0.63% hits;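 active means inhibition above that plate's mean sample inhibition plus 3 SD, cut at about 26% in these data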;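 further: 0% = ATP-challenged DMSO wells and 100% = DMSO wells without ATP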
#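 test system = CHO parental line | reagent = ATP stimulus | measured by = intracellular calcium via Fluo-8 no-wash fluorescent dye | control set = ATP and no-ATP DMSO wells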
# An asterisk follows results filed as active; . = no result shown. Rows were chosen to be rich in hits. Some 4.5% of all compounds tested hit in one or more screens of this group.
SMILES,OX1R antag-1,TAAR1 antagonist,OX1R antag-2,TAAR1 ag,GPR7 antag,CHO parental Ca
CCC(=O)c1ccc(OCc2ccc(C(=O)c3ccccc3)cc2)cc1,23.8,45.2,32.7,2.7,0.7,65.0*
COc1cccc(C2C(C#N)=C(N)Oc3c2oc(CO)cc3=O)c1OC (centres undefined),2.1,0.7,-8.3,4.3,-3.2,-7.2
Cc1cc2cc(CNC(=O)c3ccc4c(c3)OCO4)ccc2n1C,23.5,-5.8,-2.1,6.8,12.0,3.1
COc1ccc(CNC(=O)c2sc(=O)n(Cc3ccccc3OC)c2C)cc1,.,12.6,.,30.4,.,.
Cc1ccc(CSCc2ccc(C(=O)NCCC(C)C)o2)cc1,15.1,10.4,-37.2,4.6,5.6,-7.2
CCc1nc2c(OCc3ccc(C(=O)OC)cc3)cccn2c1N(C)C(=O)c1ccc(C)cc1,.,5.7,.,1.2,.,.
Cc1ccc(NC(=O)c2cc(C(=O)c3cc(Cl)ccc3O)cn(-c3ccc(C)cc3)c2=O)cc1,6.7,9.5,0.4,1.3,-9.8,2.5
Cc1cccc(CCNS(=O)(=O)c2ccc3c(c2)n(C)c(=O)c(=O)n3C)c1,5.0,-13.2,-17.3,39.0*,-12.5,-18.4
O=S(=O)(NCc1csc(-c2cccnc2)n1)c1ccc(Br)cc1,38.4*,-27.8,-10.7,1.4,8.0,-20.3
COCCn1c(N)c(C(=O)NCC2CCCO2)c2nc3ccccc3nc21 (centres undefined),38.2,48.7*,-18.2,14.5,3.2,-17.4
CCN1CCN(C2=C(NS(=O)(=O)c3ccc(C)cc3)C(=O)c3ccccc3C2=O)CC1,61.3*,-2.5,-8.0,0.3,-5.2,-10.8
COc1cccc(NC(=O)CCS(=O)(=O)c2cccs2)c1,7.2,7.4,-4.5,10.9,3.0,4.9
CCCCNC(=S)NNC(=O)c1nn(C)cc1Cl,8.0,-18.2,-16.2,5.2,16.8,-3.7
Cc1csc(=O)n1CC(=O)OCC(=O)NNC(=O)c1ccc([N+](=O)[O-])cc1,75.5*,-16.8,-0.7,0.6,.,-0.1
Cc1ccc(-c2nc3cc(C)c(Br)c(C)n3c2Cc2ccsc2)cc1,.,-33.0,.,0.1,.,.
COc1ccc(O)c(-c2cn[nH]c2-c2cccs2)c1,10.6,4.5,-10.1,-2.7,19.7*,-1.4
Clc1ccsc1-c1csc(-c2cccnc2)n1,71.3*,5.1,16.9,1.8,-4.9,-17.5
O=c1cc(-c2ccc(O)cc2)oc2c1ccc1ccccc12,44.3*,13.3,-5.1,7.3,.,-3.4
COc1ccc(CN2CCc3ccc(NC(=O)CCc4ccccc4OC)cc3C2)c(O)c1,12.8,59.1*,-24.1,6.3,19.1,-9.4
OC(CNC1CCCC1)COc1ccc(-c2ccccc2)cc1 (centres undefined),4.6,0.5,2.4,13.3,2.9,-3.3
CC1CCN(C2=C(NS(=O)(=O)c3ccc(Br)cc3)C(=O)c3ccccc3C2=O)CC1,56.4*,15.3,-36.4,0.3,-11.5,-26.2
CC(=O)Nc1cc(OC(C)=O)c2nonc2c1OC(C)=O,84.7*,-12.1,2.5,21.2,5.8,-2.3
O=C(NC1CCCC1)C(c1ccsc1)N(Cc1ccccc1)C(=O)Cc1cccs1 (centres undefined),13.4,51.8*,4.3,6.4,26.2,-33.7
NC(=O)c1nnn(-c2cccc(C(F)(F)F)c2)c1-c1ccccc1,4.0,-6.7,-12.3,3.9,-10.7,-12.8
Cc1ccc(C)c(-n2cc[nH]c2=S)c1,8.3,-25.1,-10.1,1.4,-8.3,-14.7
SMILES,OX1R antag-1,TAAR1 antagonist,OX1R antag-2,TAAR1 ag,GPR7 antag,CHO parental Ca
COc1ccc(NC(=O)C2=Cc3cccc(OC)c3OC2)cc1,39.6,-4.8,-2.8,1.2,20.4*,-19.9
Cn1ncc2c(Nc3cccc(Cl)c3)nc(Nc3cccc(Cl)c3)nc21,8.3,0.6,-24.4,-1.4,-24.2,-22.0
Cc1[nH]c2ccccc2c1CN1CCN(c2ccccn2)CC1,24.2,-10.8,9.0,5.9,-2.1,1.5
c1ccc(-c2nc3c(ccc4ccccc43)[nH]2)nc1,70.5*,-0.8,-8.8,9.2,1.6,-12.9
COc1cc(/C=C2\SC(=Nc3ccccc3)NC2=O)cc(Cl)c1O,48.8*,61.7*,60.6*,74.8*,17.6,39.0*
COCCN(C(=S)Nc1ccc(C(C)C)cc1)C(C)c1cccs1 (centres undefined),7.7,24.9,-11.1,4.4,-1.1,2.0
O=C(Nc1ccnn1C1CCN(Cc2cccc(F)c2F)CC1)C1CCCC1,9.8,-4.5,-24.8,1.4,-0.2,-21.3
O=[N+]([O-])c1cc([N+](=O)[O-])c2nonc2c1Nc1ccc(O)cc1,76.4*,-8.7,5.8,-0.7,-8.8,0.6
Cc1ccc(C(=O)NCCN2C3=NC[C@H](Cc4ccc(O)cc4)N3C[C@H]2Cc2ccc(O)cc2)cc1Br,20.5,-21.8,-4.1,10.1,.,-3.7
Cc1cc(/C=C2/SC(=S)N(c3ccc([N+](=O)[O-])cc3)C2=O)c(C)n1-c1cccnc1,18.4,-8.1,-2.8,7.2,-12.4,8.0
CC(=O)C1=CCC(c2ccc(C)o2)N(S(=O)(=O)c2ccc(C)cc2)C1 (centres undefined),.,-16.1,.,-2.8,.,.
COC(=O)c1ccc2c(=O)n(CCCCCC(=O)NC3CCCCC3)c(=O)[nH]c2c1,.,12.4,.,0.1,.,.
N=c1c(C(=O)NCC2CCCO2)cc2c(=O)n3ccccc3nc2n1C1CCCC1 (centres undefined),44.7*,-9.4,-20.2,0.1,-4.8,-29.0
Oc1ccc(Cl)cc1CNCc1ccc(F)c(F)c1,0.1,4.8,1.2,42.9*,.,-9.7
COc1cccc(CN(C)C(=O)c2ccc(OCC(=O)Nc3cccc(C(F)(F)F)c3)c(OC)c2)c1,37.8,66.9*,51.9*,8.9,.,64.7*
CCn1c(O)c(N=NC(=O)c2ccc(CSc3nncn3C)cc2)c2ccccc21,70.3*,1.3,-20.2,8.7,-14.3,-16.9
CC(C)[C@@H](C(=O)NC1CCCC1)N1C(=O)N2CCc3c([nH]c4ccccc34)[C@@]2(C)C1=O,32.0,6.0,-28.5,-1.8,10.9,-21.9
O=C(O)c1ccc2c(c1)SC1=NS(=O)(=O)CCN12,6.8,-11.8,10.2,1.0,3.9,10.2
O=C(Nc1cccc(S(=O)(=O)N2CCOCC2)c1)c1ccc2c(=O)n3c(nc2c1)CCCCC3,14.3,51.3*,-25.5,15.8,1.0,-24.7
Cc1cc(C)n2nc(C(=O)OCC(=O)N3C(C)CCCC3C)nc2n1 (centres undefined),3.9,4.5,-9.8,-0.1,.,5.6
Cc1c(Br)c(O)c(Br)c(O)c1/C=N/n1c(-c2ccccc2)n[nH]c1=S,43.8*,.,-14.1,.,-16.8,-9.1
O=C(Nc1ccc(F)c(Cl)c1)c1ccc2sc([C@@H]3O[C@H](CO)[C@H](O)[C@H](O)[C@H]3O)nc2c1,.,-17.2,.,1.3,.,.
O=c1c2ccccc2n(CC(O)CN2CCCCC2)c2ccccc12 (centres undefined),9.9,4.7,-11.9,2.3,-1.0,-11.6
